The term pIC50 denotes −log10 of the IC50, conventionally taken in molar units. By pEC50 is commonly meant −log10 of the EC50, conventionally taken in molar units. Usually pKd stands for −log10 of the Kd, conventionally taken in molar units. Usually Cmax stands for the highest concentration seen after dosing. By half-life is commonly meant how long it takes for the measured level to halve. Lower therefore signals rapid decline. By bioavailability is commonly meant dose-corrected exposure relative to a reference, in per cent.

pEC50, pIC50, pKd: −log10 of the molar value. Bounds are passed on as bounds.

Data set [1] addresses T1, Human immunodeficiency virus type 1 reverse transcriptase (Human immunodeficiency virus 1, UniProt Q72547). Kind of data set: Inhibition of HIV1 wild-type reverse transcriptase by scintillation counting assay.
For another data set, the target named is Cytochrome P450 3A4 (Homo sapiens, UniProt P08684). In words: Inhibition of recombinant CYP3A4. Format: ADME. The method in brief: (§1)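 Fluorogenic assay using 7-benzyloxy-4-(trifluoromethyl)-coumarin as substrate; IC50 reported in micromolar.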
Chain of Cytochrome P450 3A4 (P08684 whole entry): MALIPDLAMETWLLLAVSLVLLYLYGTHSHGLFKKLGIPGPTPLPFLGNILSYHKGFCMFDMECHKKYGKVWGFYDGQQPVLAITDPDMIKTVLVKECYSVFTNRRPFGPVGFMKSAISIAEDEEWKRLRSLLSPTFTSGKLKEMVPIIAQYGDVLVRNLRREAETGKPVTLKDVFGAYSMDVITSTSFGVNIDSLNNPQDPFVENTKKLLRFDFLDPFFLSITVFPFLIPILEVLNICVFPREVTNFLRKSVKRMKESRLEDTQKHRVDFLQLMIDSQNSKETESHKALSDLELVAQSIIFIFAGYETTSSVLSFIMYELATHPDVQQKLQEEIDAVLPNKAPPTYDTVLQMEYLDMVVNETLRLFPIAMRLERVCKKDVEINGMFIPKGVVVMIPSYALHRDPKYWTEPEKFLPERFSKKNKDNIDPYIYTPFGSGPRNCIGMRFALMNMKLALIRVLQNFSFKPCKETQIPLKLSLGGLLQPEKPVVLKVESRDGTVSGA
Data set [2] has as its target Human immunodeficiency virus type 1 reverse transcriptase (Human immunodeficiency virus 1, UniProt Q72547, K103N). Kind of data set: Inhibition of HIV1 reverse transcriptase K103N mutant by scintillation counting assay.
Data set [3] addresses Human immunodeficiency virus type 1 reverse transcriptase (Human immunodeficiency virus 1, UniProt Q72547, Y181C). In words: Inhibition of HIV1 reverse transcriptase Y181C mutant by scintillation counting assay.
The target in data set [4] is T1, Human immunodeficiency virus type 1 reverse transcriptase. In words: Binding affinity to HIV1 wild-type reverse transcriptase by surface plasmon resonance spectroscopy.
Data set [5] has as its system Human immunodeficiency virus 1. In words: Antiviral activity against HIV1 in human MT4 cells assessed as reduction of viral-induced cytopathic effect in presence of human serum. Format: functional, organism-based. The following applies: Human immunodeficiency virus 1, MT4. The method, boiled down:
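HIV-1-infected MT4 cells incubated with compound in presence of 40% human serum; reduction of viral cytopathic effect measured; EC50 derived.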
(In general: Protection from cytopathic effect is a common read-out in antiviral testing.)

Data set [6] deals with Human immunodeficiency virus 1. Kind of data set: Antiviral activity against HIV1 with reverse transcriptase G190A mutation in human MT4 cells assessed as reduction of virus-induced cytopathic effect. Format: functional, organism-based. The following applies: Human immunodeficiency virus 1, MT4. The method, boiled down:
(§2)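 MT4 cells infected with HIV-1 and incubated with compound in the presence of 10% fetal bovine serum. Read-out is the reduction of virus-induced cytopathic effect. EC50 derived; each value is the mean of at least two independent assays.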

Data set [7] has as its system Human immunodeficiency virus 1. In words: Antiviral activity against HIV1 with reverse transcriptase K103N/L100I mutation in human MT4 cells assessed as reduction of virus-induced cytopathic effect. Format: functional, organism-based. The following applies: Human immunodeficiency virus 1, MT4. The method, boiled down:
as §2

Data set [8] relates to Human immunodeficiency virus 1. In words: Antiviral activity against HIV1 with reverse transcriptase K103N/Y181C mutation in human MT4 cells assessed as reduction of virus-induced cytopathic effect. Format: functional, organism-based. The following applies: Human immunodeficiency virus 1, MT4. The method, boiled down:
as §2

The next data set has as its target T2, Cytochrome P450 1A2 (Homo sapiens, UniProt P05177).
T2 sequence (P05177 whole entry): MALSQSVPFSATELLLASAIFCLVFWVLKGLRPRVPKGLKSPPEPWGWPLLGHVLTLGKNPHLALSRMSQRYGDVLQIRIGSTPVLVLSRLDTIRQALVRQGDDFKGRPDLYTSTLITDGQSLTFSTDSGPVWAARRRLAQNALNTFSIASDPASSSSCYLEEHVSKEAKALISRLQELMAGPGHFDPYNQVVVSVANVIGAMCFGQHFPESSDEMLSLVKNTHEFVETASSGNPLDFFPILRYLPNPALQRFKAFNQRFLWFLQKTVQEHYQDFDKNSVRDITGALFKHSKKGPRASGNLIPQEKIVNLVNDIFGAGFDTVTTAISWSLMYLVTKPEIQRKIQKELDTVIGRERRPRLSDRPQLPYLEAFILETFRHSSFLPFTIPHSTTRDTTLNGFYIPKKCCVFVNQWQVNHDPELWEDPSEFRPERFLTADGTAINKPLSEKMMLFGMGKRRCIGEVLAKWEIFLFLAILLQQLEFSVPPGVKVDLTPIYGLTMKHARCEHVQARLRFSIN
In words: Inhibition of CYP1A2. Format: ADME. The method, boiled down: as §1

The next data set concerns the target Cytochrome P450 2D6 (Homo sapiens, UniProt P10635). In words: Inhibition of CYP2D6. Format: ADME. The method, boiled down:
as §1

A further data set addresses Cytochrome P450 2C9 (Homo sapiens, UniProt P11712). In words: Inhibition of CYP2C9. Format: ADME. The method, boiled down:
as §1

The next data set has as its target Cytochrome P450 2C19 (Homo sapiens, UniProt P33261). In words: Inhibition of CYP2C19. Format: ADME. The method, boiled down:
as §1

Data set [9] can be described thus: Cmax in rat at 5 mg/kg, po. Format: ADME, organism-based. Also noted: dose 5 mg/kg, route oral. The following applies: in vivo. The method in brief: (§3)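 Rats dosed orally at 5 mg/kg; plasma Cmax and AUC determined.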
For the next data set, the system named is Rattus norvegicus. Kind of data set: AUC in rat at 5 mg/kg, po. The following applies: in vivo. Further details: dose 5 mg/kg, route oral. Format: ADME, organism-based, Plasma. The method, boiled down: as §3
Data set [10] can be described thus: Half life in rat at 2.5 mg/kg, iv. Format: ADME, organism-based. Further details: dose 2.5 mg/kg, route intravenous. The following applies: in vivo. The method in brief: (§4)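 Rats given 2.5 mg/kg intravenously; half-life determined; apparent oral bioavailability calculated relative to oral dosing.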
Data set [11] is described as follows: Bioavailability in rat at 2.5 mg/kg, iv. Format: ADME, organism-based. The following applies: in vivo. The method in brief:
as §4

Data set [12] can be described thus: Cmax in dog at 5 mg/kg, po. Format: ADME, organism-based, Canis lupus familiaris. Also noted: dose 5 mg/kg, route oral. The following applies: in vivo.
In a further data set the test system is Canis familiaris. In words: AUC in dog at 5 mg/kg, po. Format: ADME, organism-based, Canis lupus familiaris, Plasma. Also noted: dose 5 mg/kg, route oral. The following applies: in vivo.
The nature of data set [13]: Half life in dog at 2.5 mg/kg, iv. Also noted: dose 2.5 mg/kg, route intravenous. The following applies: in vivo. Format: ADME, organism-based, Canis lupus familiaris.
Data set [14] can be described thus: Bioavailability in dog at 2.5 mg/kg, iv. Format: ADME, organism-based, Canis lupus familiaris. The following applies: in vivo.
In data set [15] the test system is Human immunodeficiency virus 1. In words: Antiviral activity against HIV1 in human MT4 cells assessed as reduction of viral-induced cytopathic effect. Format: functional, organism-based. The following applies: Human immunodeficiency virus 1, MT4.
Data set [16] has as its system Human immunodeficiency virus 1. Kind of data set: Antiviral activity against HIV1 with reverse transcriptase K103N mutation in human MT4 cells assessed as reduction of virus-induced cytopathic effect. Format: functional, organism-based. The following applies: Human immunodeficiency virus 1, MT4. The method, boiled down:
as §2

Data set [17] has as its system Human immunodeficiency virus 1. In words: Antiviral activity against HIV1 with reverse transcriptase Y181C mutation in human MT4 cells assessed as reduction of virus-induced cytopathic effect. Format: functional, organism-based. The following applies: Human immunodeficiency virus 1, MT4. The method, boiled down:
as §2

Chain of Cytochrome P450 2C19 (P33261 whole entry): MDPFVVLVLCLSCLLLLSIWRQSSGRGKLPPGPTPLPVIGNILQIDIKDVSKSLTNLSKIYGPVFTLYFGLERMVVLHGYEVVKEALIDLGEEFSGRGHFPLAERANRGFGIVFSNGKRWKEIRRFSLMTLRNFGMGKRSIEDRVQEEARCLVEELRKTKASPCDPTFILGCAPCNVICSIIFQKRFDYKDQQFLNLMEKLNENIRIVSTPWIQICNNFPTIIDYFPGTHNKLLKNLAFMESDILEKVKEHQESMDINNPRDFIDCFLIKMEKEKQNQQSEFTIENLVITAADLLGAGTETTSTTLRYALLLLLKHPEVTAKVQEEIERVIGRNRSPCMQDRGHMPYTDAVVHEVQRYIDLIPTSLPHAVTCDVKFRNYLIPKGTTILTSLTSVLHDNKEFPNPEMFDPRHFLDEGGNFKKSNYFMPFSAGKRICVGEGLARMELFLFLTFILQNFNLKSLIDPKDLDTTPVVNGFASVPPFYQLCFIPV
Chain of Cytochrome P450 2D6 (P10635 whole entry): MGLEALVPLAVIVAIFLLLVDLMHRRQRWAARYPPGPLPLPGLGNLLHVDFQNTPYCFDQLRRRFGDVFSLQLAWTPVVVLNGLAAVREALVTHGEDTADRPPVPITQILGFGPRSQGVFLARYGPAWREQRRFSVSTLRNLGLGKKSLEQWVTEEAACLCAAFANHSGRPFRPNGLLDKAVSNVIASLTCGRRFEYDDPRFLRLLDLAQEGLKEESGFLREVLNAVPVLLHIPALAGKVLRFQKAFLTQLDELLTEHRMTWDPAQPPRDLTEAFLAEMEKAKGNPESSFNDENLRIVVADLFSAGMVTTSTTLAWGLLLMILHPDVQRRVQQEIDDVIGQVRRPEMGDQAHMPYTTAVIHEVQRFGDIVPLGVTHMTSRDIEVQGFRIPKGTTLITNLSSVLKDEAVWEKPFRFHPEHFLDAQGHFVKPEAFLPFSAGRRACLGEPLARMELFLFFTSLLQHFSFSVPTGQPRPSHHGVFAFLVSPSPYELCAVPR
Chain of Cytochrome P450 2C9 (P11712 whole entry): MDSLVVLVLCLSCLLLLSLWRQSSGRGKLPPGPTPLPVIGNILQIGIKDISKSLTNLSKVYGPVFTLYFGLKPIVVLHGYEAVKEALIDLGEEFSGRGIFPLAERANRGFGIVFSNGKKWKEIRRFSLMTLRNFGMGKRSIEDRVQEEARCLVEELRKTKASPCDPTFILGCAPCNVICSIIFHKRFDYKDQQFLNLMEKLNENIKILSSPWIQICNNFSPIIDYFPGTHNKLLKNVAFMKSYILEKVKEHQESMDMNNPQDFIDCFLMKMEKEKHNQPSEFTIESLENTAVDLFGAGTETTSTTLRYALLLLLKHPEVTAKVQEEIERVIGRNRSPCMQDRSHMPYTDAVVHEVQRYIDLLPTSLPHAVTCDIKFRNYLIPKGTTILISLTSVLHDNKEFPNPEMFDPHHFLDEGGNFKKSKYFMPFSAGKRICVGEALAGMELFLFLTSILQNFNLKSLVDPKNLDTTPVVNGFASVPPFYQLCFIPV

`O=C(c1cccc(Cl)c1)c1cc(Cc2ccc(=O)[nH]n2)cc2ccoc12`: the negative-log IC50 (pIC50) in [1] was 5.09; on Cytochrome P450 3A4 it was 6.22.
`Cc1cc(Cc2ccc(Cl)c(Oc3ccccc3)c2)n[nH]c1=O`: the pIC50 was 6.44 in [1], 6.04 in [2] and 5.67 in data set [3].
With `O=c1ccc(Cc2cccc(Oc3cccc(Cl)c3)c2)n[nH]1`, the pIC50 in [1] is 4.68.
On the same count and under the same terms, as for `Cc1cc(Cl)cc(Oc2cccc(Cc3ccc(=O)[nH]n3)c2)c1`, the figure is 4.85.
`O=c1ccc(Cc2ccc(Cl)c(Oc3cccc(Cl)c3)c2)n[nH]1` had a pIC50 in data set [1] of 7.00.
In the case of `Cc1cc(Cc2ccc(Cl)c(Oc3ccccc3)c2F)n[nH]c1=O`, the results for the pIC50 in data set [1], in data set [2] and in data set [3] were 7.70, 7.30 and 6.68, respectively.
Take `Cc1cc(Cc2ccc(Cl)c(Oc3cc(F)cc(C#N)c3)c2F)n[nH]c1=O`: the pEC50 in [2] is 8.70; in data set [5], 7.96; in data set [6], 9.00; in data set [7], 8.52; in [8], 7.39. Also, the negative-log IC50 (pIC50) at Cytochrome P450 3A4 is 4.62; against Cytochrome P450 1A2, less than 4.30; against Cytochrome P450 2D6 it was less than 4.30; on Cytochrome P450 2C9, 5.10; against Cytochrome P450 2C19 it was 4.68. Moreover, the negative-log Kd (pKd) in data set [4] is 8.08. Moreover, the figures for the peak concentration (Cmax) in data set [9] and in data set [12] were 2300 nM and 1470 nM, respectively. In addition, the AUC is recorded as 22.4 uM.hr/ml in the data set with Rattus norvegicus and 8.8 uM.hr/ml in the data set on Canis familiaris. The half-life in data set [10] is 3.8 h; in data set [13], 6.4 h. Besides, the figures for the bioavailability in [11] and in data set [14] were 61% and 34%, respectively.
Consider `O=c1ccc(Cc2ccc(Cl)c(Oc3ccccc3)c2F)n[nH]1`, for which the figures for the pIC50 in data set [1], in [2] and in data set [3] were 7.00, 6.37 and 6.30, respectively.
As for `O=c1ccc(Cc2cc(Cc3cccc(Cl)c3)c3occc3c2)n[nH]1`, the negative-log IC50 (pIC50) is 5.41 in [1] and 6.74 on Cytochrome P450 3A4.
As to `O=c1ccc(Cc2ccc(Cl)c(Oc3ccccc3)c2)n[nH]1`, the results for the pIC50 in data set [1], in [2] and in data set [3] were 6.28, 5.47 and 5.26, respectively.
As for `O=C(c1ccc(Cl)cc1)c1cc(Cc2ccc(=O)[nH]n2)cc2ccoc12`, the pIC50 in data set [1] was 6.40; in data set [2], 6.59; in data set [3], 6.44. Besides, the figures for the pEC50 in data set [15], in [16] and in [17] were 7.10, 7.15 and 6.68, respectively.
`O=c1ccc(Cc2cc(Oc3cccc(Cl)c3)c3occc3c2)n[nH]1`: the figures for the pIC50 (in [1]; at Cytochrome P450 3A4) were 6.00 and 6.39, respectively.
In the case of `COc1cc(C#N)cc(Oc2c(Cl)ccc(Cc3cc(C)c(=O)[nH]n3)c2F)c1`, the pEC50 in data set [5] was 7.82; in data set [6], 9.00; in data set [7] it was 8.70; in data set [8], 7.51.
Regarding `Cc1ccc(Cc2ccc(=O)[nH]n2)cc1Oc1cccc(Cl)c1`, the pIC50 in [1] was 6.19.
As for `Cc1cc(Cc2ccc(Cl)c(Oc3cc(C#N)cc(C#N)c3)c2F)n[nH]c1=O`, the pEC50 in data set [2] was 8.70; in data set [5] it was 8.15; in [6], 9.00; in data set [8], 7.72.
With `O=C1Nc2ccc(Cl)cc2C(C#CC2CC2)(C(F)(F)F)O1` (single isomer, unassigned) [EFAVIRENZ], the negative-log EC50 (pEC50) in data set [5] is 7.72; in data set [6], 8.22; in data set [7] it was less than 6.30; in data set [8] it was 7.08.

For the origin of these results see ChEMBL document CHEMBL1155885, “Discovery and optimization of pyridazinone non-nucleoside inhibitors of HIV-1 reverse transcriptase” (Bioorg Med Chem Lett, 2008).
